Measured values from different studies.
Target: Mitogen-activated protein kinase kinase kinase kinase 5 (MAP4K5, Homo sapiens, UniProt Q9Y4K4)

SMILES | test | conditions | endpoint | result
O=C1NC(=O)c2cc(Nc3ccc(F)cc3)c(Nc3ccc(F)cc3)cc21 | cell-free assay | 0.5 µM | remaining signal | 89.5%
COc1cc(/C=C/C(=O)CC(=O)/C=C/c2ccc(O)c(OC)c2)ccc1O | enzyme activity, inhibitor | 1 µM | activity vs control | 87%
FC(F)(F)Oc1cccc(-c2cnc3ccc(-c4ccncc4)nn23)c1 | enzyme activity, inhibitor, radiometric | 5 µM | activity vs control | 74%
CNCc1ccccc1-c1csc([C@H](C)Nc2nc(C)nc3cc(OC)c(OC)cc23)c1 | cell-free assay, competition with immobilised ligand | 1 µM | remaining binding | 100%
COc1cc(Cl)c(C(=O)N[C@@H](CN[C@H]2CC[C@@H](N)CC2)Cc2ccc(C#N)cc2)cc1-c1ccc(CN[C@H](C)c2ccc(C)cc2)o1 | enzyme activity, inhibitor | 1 µM | remaining activity | 113%
Cc1cc(NC(=O)c2cccc(S(F)(F)(F)(F)F)c2)cc(-n2ccn3nc(-c4cccnc4)cc23)c1 | cell-free assay, competition with immobilised ligand | 1 µM | remaining binding | 100%
Cc1ccc(C(=O)Nc2ccc(CN3CCN(C)CC3)c(C(F)(F)F)c2)cc1C#Cc1cnc2cccnn12 | enzyme activity, inhibitor | 23.5 nM | remaining activity | 69%
COc1cc(Nc2cnc(C#N)c(O[C@H](C)CN(C)C)n2)ncc1-c1cnn(C)c1 | enzyme activity, inhibitor, radiometric | 1 µM | remaining activity | 46%
COc1ccc(COc2ccc(Cc3cnc(N)nc3N)cc2OC)cc1 | cell-free assay | 0.5 µM | remaining signal | 97.4%
O=C(Nc1cnn(-c2csc(C(=O)NC3COC3)c2)c1)Nc1ccccc1Cl | enzyme activity, inhibitor | 5 µM | remaining activity | 99.1%
COc1cc2ncnc(Nc3ccc(Oc4ccccc4)c(C)c3C)c2cc1OC | enzyme activity, inhibitor | 1 µM | inhibition | -2%
COCCOc1nc(-c2ccc(Cl)nc2)nc2c1CN(C(=O)c1ncn3ccccc13)CC2 | cell-free assay, competition with immobilised ligand | 0.1 µM | remaining binding | 91%
O=C1Nc2ccc(Cl)cc2C1=Cc1cc(Cl)c(O)c(Cl)c1 | cell-free assay | 0.5 µM | remaining signal | 75.9%
Cc1cc(C)c(-n2ccn3nc(-c4cccnc4)cc23)cc1NC(=O)c1cc(C#N)cc(S(F)(F)(F)(F)F)c1 | cell-free assay, competition with immobilised ligand | 0.1 µM | remaining binding | 83.4%
Nc1ncnc2occ(-c3ccc(NC(=O)Nc4cc(C(F)(F)F)ccc4F)cc3)c12 | cell-free assay, inhibitor | 20 µM | remaining signal | 0%
Cc1nc(N2CC[C@@H](O)C2)ncc1-c1cc(C(F)(F)F)cc2[nH]ncc12 | binding, competition with immobilised ligand | 1 µM | remaining binding | 75%
CC(C)(C)c1nc2c(s1)c1nc(N)ncc1c1ccc(NS(=O)(=O)c3c(F)cccc3F)c(F)c12 | enzyme activity, inhibitor, radiometric | 1 µM | remaining activity | 87%
CCCOc1ccc([C@@H]2[C@@H](C(=O)O)[C@H](c3ccc4c(c3)OCO4)CN2CC(=O)Nc2c(CC)cccc2CC)cc1 | cell-free assay, competition with immobilised ligand | 1 µM | remaining binding | 95%
COc1ccnn2ncc(-c3ccnc(N(C)C)n3)c12 | binding | 1 µM | remaining binding | 100%
